Compound activity from PubChem BioAssay.
NPY2 pot ag – human NPY-Y2 potentiation or agonism, primary screen | P49146 | cells expressing NPY-Y2, potentiator/agonist read-out | activation, % at 3.6 µM | 0.45% of 220,000 active | AID 1359; in the data active = activation above about 27%;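 also: cells stimulated with NPY near EC25 plus isoproterenol at EC100; 0% = vehicle plus submaximal agonist and 100% = vehicle plus saturating agonist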
Target sequence (P49146 whole entry, looked up): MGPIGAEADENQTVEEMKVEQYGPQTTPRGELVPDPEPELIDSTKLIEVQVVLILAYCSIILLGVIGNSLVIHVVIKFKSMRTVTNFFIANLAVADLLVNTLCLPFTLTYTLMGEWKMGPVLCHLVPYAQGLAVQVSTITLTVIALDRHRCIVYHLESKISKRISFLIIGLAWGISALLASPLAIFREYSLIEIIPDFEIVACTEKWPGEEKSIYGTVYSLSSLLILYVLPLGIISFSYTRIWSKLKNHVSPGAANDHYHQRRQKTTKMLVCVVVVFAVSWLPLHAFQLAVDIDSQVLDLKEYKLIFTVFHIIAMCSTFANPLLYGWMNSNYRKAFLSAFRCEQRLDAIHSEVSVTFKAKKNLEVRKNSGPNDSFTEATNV
Ins promoter up – MIN6 insulin promoter up-regulation; MIN6 insulin promoter-GFP reporter, high-content imaging; stronger effect = higher value; z-score at 5 µM; 0.3% of 190,000 active; AID 1625;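 active = z-score above 3 at 5 µM with at least 500 cells counted in the well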
NPY-Y1 PAM-ag – potentiates or activates human NPY-Y1 receptor | P25929 | NPY-Y1 expressing cells, potentiator/agonist activation | activation, % at 3.6 µM | 0.37% of 220,000 active | AID 1304; in the data active = activation above about 33%, passing the limit was not always enough;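 also: cells stimulated with NPY at EC10 then isoproterenol at EC100; 0% = low agonist plus stimulus and 100% = saturating agonist plus stimulus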
NPY Y2 blocker – NPY-Y2 (human) receptor antagonism | NPY-Y2 expressing cells, antagonist mode | inhibition, % at 2.7 µM | 0.99% of 140,000 active | AID 793; in the data active = inhibition above about 17%;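 also: 0% = vehicle with agonist challenge and 100% = reference antagonist with challenge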
NPY Y1 blocker – NPY-Y1 (human) receptor antagonism | HEK293-CNG Y1 cells, membrane potential fluorescence; NPY at EC95, then isoproterenol | AID 1040 | inhibition, % at 3.6 µM | 1% of 200,000 active;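 active = inhibition above the campaign mean inhibition of all tested compounds plus 3 SD, cut at about 20% in these data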;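 also: 0% = DMSO wells given NPY plus isoproterenol and 100% = isoproterenol alone without NPY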
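Material: HEK293 Y1/CNG channel cell line | Also added: NPY (25 nM), isoproterenol (1 µM), Ro 20-1724 (25 µM) | Compound: One concentration, 3.6 µM, in 0.4% DMSO | Schedule: 3 h dye uptake, 1 h room-temperature compound, 45 min post-isoproterenol | Signal: Membrane-potential fluorescent dye readout | Read-out: % inhibition of NPY effect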
INS promoter inh – TRM-6 insulin promoter activity inhibition. inhibition, % at 2 µM. 0.9% of 130,000 active. TRM-6 cells, insulin promoter-eGFP reporter, imaging; reporter expression induced with tamoxifen;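 active = inhibition above the mean plus 3 SD, with well images judged a real hit on visual review, cut at about 60% in these data, passing the limit was not always enough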
Active calls of the source: *; . = no result given. Hits are enriched below; roughly 2.5% of the tested compounds scored in any of these assays.

SMILES	NPY2 pot ag	Ins promoter up	NPY-Y1 PAM-ag	NPY Y2 blocker	NPY Y1 blocker	INS promoter inh
O=C(Nc1ccccc1O)/C(=C\c1ccccc1)NC(=O)c1ccccc1	-8	-0.33	-2	.	2	-11
COc1ccc(-c2csc(NC(=O)c3ccccc3NS(=O)(=O)c3ccc(F)c(F)c3)n2)cc1	94*	-5	70*	.	3	.
COC(=O)C1=C(C)NC(=S)N(C(C)=O)C1c1ccccc1 (configuration not stated)	-1	.	-9	2	-5	77*
CC(=O)N1CCN(c2ccc(NC(=O)c3ccc(N4CCCC4)c([N+](=O)[O-])c3)cc2Cl)CC1	-18	-0.42	-9	1	0	-8
CC1(C)Cc2c(sc3ncnc(N)c23)CO1	12	-0.38	7	2	-4	83*
CC(=O)NC1=NN(C(C)=O)C(c2ccc(F)cc2)S1 (configuration not stated)	5	-0.09	-12	.	2	83*
CCOC(=O)N1CCN(C(=O)CCN2C(=O)COc3ccccc32)CC1	1	-1.1	2	0	8	79*
O=C(CCN1CCCCCC1)c1ccccc1	0	-0.01	7	2	5	-14
OCCN1CCN(CC(O)COc2ccc(C34CC5CC(CC(C5)C3)C4)cc2)CC1 (configuration not stated)	-42	-0.86	-50	.	12	-36
COc1ccccc1N=C(C)C1=C(O)CC(c2ccccc2)CC1=O (configuration not stated)	-14	-0.63	-28	.	21*	-163
Cc1cc(C)n2nc(N)c(N=Nc3cccc(Cl)c3)c2n1	4	-0.65	-5	-1	2	62*
COc1cc2c(cc1NC(=O)Cc1ccc(C)cc1)oc1ccccc12	-9	.	-22	2	-1	17
CCOc1ncccc1C(=O)N1CCN(c2cc(Cl)ccc2C)CC1	-7	-0.29	3	.	7	.
CCNS(=O)(=O)c1ccc(NC(=O)c2ccc(Cn3cc(Br)cn3)o2)cc1	7	-0.55	-2	0	-1	-21
O=[N+]([O-])c1ccc(/C=N/NC(=S)Nc2ccccc2C(F)(F)F)o1	-8	-0.01	0	2	-5	.
CCS(=O)(=O)c1ccc(O)c(NC(=O)NC2CCCCC2)c1	-17	1.4	11	.	.	.
CC(=O)SC(C)CC(=O)Nc1ccccc1 (configuration not stated)	34*	0.46	42*	-7	-19	.
Cc1noc(C)c1C(=O)N1CCC2(CC1)Oc1ccc(F)cc1C(=O)C21CC(c2ccc(Cl)cc2)=NO1 (configuration not stated)	.	-1.3	.	.	.	.
CC(=O)NC(Cc1ccccc1C)C(=O)NC1CCN(c2ncccc2[N+](=O)[O-])CC1 (configuration not stated)	-4	-0.02	-8	0	1	.
COc1ccc(CNCC(O)COc2cccc3c2OC(C)(C)C3)cc1 (configuration not stated)	95*	-1.8	106*	.	-8	.
CCOc1ccccc1N(C(=O)c1snc(C(N)=O)c1N)C(C(=O)NC1CCCC1)c1ccco1 (configuration not stated)	-2	-1.4	-4	20*	26*	.
Cc1ccc(-c2nnc(CSc3nnc(COc4ccccc4)n3-c3ccccc3)o2)cc1	-8	-1.2	-27	15	13	-12
COC(=O)CSc1nnc(-c2ccc(NS(=O)(=O)c3ccccc3)cc2)o1	91*	0.55	40*	-2	-18	.
Cn1c(C(=O)c2ccccc2[N+](=O)[O-])nc2ccccc21	10	1.1	26	.	-2	80*
CN(C)C=Nc1ccc2nn(-c3ccccc3)nc2c1	11	3.1*	8	2	-6	.
SMILES	NPY2 pot ag	Ins promoter up	NPY-Y1 PAM-ag	NPY Y2 blocker	NPY Y1 blocker	INS promoter inh
CSc1nnc2c3ccccc3n(CCc3ccccc3)c2n1	-12	.	-20	28*	29*	-28
Cc1ccc(C(=O)CSc2nnc(C)s2)cc1	-6	0.89	-23	2	0	7
O=C(O)c1ccc(CNC(=O)c2ccc(Br)o2)cc1	9	1.1	12	4	-5	9
CCOc1ccc(-c2nnn(CC#N)n2)cc1OC	4	.	6	-1	-1	47
CCCCNc1c2c(nc3c(-c4ccccc4)c(C)nn13)CCC2	-1	.	-22	-1	2	-4
Cc1ccc(C)c(N2CCN(CCCNC(=O)Cn3cccc3C(=O)c3ccccc3C)CC2)c1	-21	-0.45	-39	.	18	-93
COC(=O)C(C(=O)Nc1nc2ccccc2s1)C1CCCC1 (configuration not stated)	0	-0.04	6	.	6	.
C(=N\Nc1nc2ccccc2[nH]1)/c1c[nH]c2ccccc12	34*	-1.7	44*	0	-6	34
CCCCn1c(N(CCOC(C)=O)C(C)=O)nc2ccccc21	6	.	14	2	-7	89*
CC(=O)Nc1ccc(Nc2cc(C)nc3c(-c4ccc(Cl)cc4)cnn23)cc1	0	.	16	-5	-7	80*
Cc1ccc(CNC(=O)/C=C/c2ccccc2Cl)cc1	-14	-0.01	-25	12	31*	7
CCc1nnc(NC(=O)CSc2nnc(COc3cccc(C)c3)o2)s1	-20	1.1	-34	1	3	75*
CCC(c1nnnn1C(C)(C)C)N1CCN(C2CCCC2)CC1 (configuration not stated)	2	0.22	-5	4	1	-7
COc1ccc(CC(=O)NCc2n[nH]c(=S)n2-c2cccc(C)c2)cc1	5	0.39	15	.	2	71*
CCOC(=O)c1ccc(NC2=CC(=O)CC(c3ccco3)C2)cc1 (configuration not stated)	4	-0.22	2	.	1	.
O=C(Nc1cccc(C(F)(F)F)c1)c1cc(-c2ccc(F)cc2)on1	-4	.	-22	24*	22*	12
Cc1ccccc1COCCN1CCN(S(=O)(=O)c2ccccc2)CCC1=O	.	0.01	.	.	.	.
COc1cc(/C=N/NC(=O)c2cccnc2)ccc1OC(=O)c1ccc2c(c1)OCO2	-10	-0.51	-6	5	-5	.
CCOC(=O)NN1C(=O)c2ccccc2NC1c1ccc(OC)cc1OC (configuration not stated)	12	.	13	.	1	0
CNS(=O)(=O)c1cccc(C(=O)NCC(c2cccs2)N(C)C)c1 (configuration not stated)	-13	0.18	10	3	2	73*
Cn1ncc2c1ncn1nc(COc3ccc4ccccc4c3)nc21	10	1.7	-2	5	1	.
O=C(O)C12CC3CC(C1)CC(n1cnc(Cl)n1)(C3)C2	-14	.	-8	1	-6	100*
CCC(=O)n1nc(-c2ccc(OC)cc2)nc1SC	3	.	16	1	0	89*
NC(=O)[C@@H]1CCCCNc2c(I)cc([N+](=O)[O-])cc2C(=O)N[C@@H](CCC(=O)O)C(=O)N[C@@H](CO)C(=O)N1	10	0.1	-7	0	0	60*
